Assay results: ChEMBL document CHEMBL3407369, “Exploration of cyanine compounds as selective inhibitors of protein arginine methyltransferases: synthesis and biological evaluation” (J Med Chem, 2015)
Calls of active or inactive are those of the source. The rule behind the calls is not given here.

How the values were obtained:
[1] = target: T1, Protein arginine N-methyltransferase 1 (Homo sapiens, UniProt Q99873); experiment: Displacement of [3H]-SAM from recombinant His6-tagged PRMT1 (unknown origin) expressed in Escherichia coli BL21(DE3) at 10 uM incubated for 5 mins prior to H4(1 to 20)-BTN peptide addition measured after 8 mins by scintillation proximity assay
Procedure, shortened: (§1)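 His6-PRMT1 (0.02 µM) was purified from E. coli BL21(DE3) on Ni-NTA. It was preincubated 5 min with compound (10, 30 or 90 µM) and [3H]SAM (0.5 µM) in 50 mM HEPES pH 8.0, 1 mM EDTA, 50 mM NaCl, 0.5 mM DTT at ~25 °C. Biotinylated H4(1–20) peptide (1 µM) was added and the reaction run 8 min. It was quenched with isopropanol and read with streptavidin SPA beads. % inhibition was taken against water (full activity) and no-peptide blanks.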
Target sequence in this assay (Q99873 whole entry, looked up): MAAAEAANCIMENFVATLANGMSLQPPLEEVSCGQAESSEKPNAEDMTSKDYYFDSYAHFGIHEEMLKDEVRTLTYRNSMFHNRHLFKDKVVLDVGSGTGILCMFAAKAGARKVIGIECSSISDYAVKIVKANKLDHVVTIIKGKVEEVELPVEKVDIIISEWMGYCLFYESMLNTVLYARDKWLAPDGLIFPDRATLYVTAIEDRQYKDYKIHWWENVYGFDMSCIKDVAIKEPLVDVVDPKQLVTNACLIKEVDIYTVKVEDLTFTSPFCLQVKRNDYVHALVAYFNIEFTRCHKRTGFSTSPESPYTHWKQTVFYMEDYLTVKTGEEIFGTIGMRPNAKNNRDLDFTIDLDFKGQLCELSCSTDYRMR

[2] = target: T1, Protein arginine N-methyltransferase 1; experiment: Displacement of [3H]-SAM from recombinant His6-tagged PRMT1 (unknown origin) expressed in Escherichia coli BL21(DE3) incubated for 5 mins prior to H4(1 to 20)-BTN peptide addition measured after 8 mins by scintillation proximity assay
Procedure, shortened: (§2)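 Serial compound dilutions were tested in the same SPA format (His-tagged enzyme purified from E. coli BL21(DE3), 5 min preincubation, H4(1–20)-biotin substrate, 8 min reaction, ~25 °C, HEPES pH 8.0 buffer). [3H]SAM and peptide were set near their predetermined Km values for each enzyme. Remaining activity was fitted to a Hill-modified IC50 equation, giving IC50 and Hill coefficient.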
Target sequence in this assay (Q99873 whole entry): as the sequence (Q99873 whole entry, looked up) above

[3] = target: T1, Protein arginine N-methyltransferase 1; experiment: Displacement of [3H]-SAM from recombinant His6-tagged PRMT1 (unknown origin) expressed in Escherichia coli BL21(DE3) at 30 uM incubated for 5 mins prior to H4(1 to 20)-BTN peptide addition measured after 8 mins by scintillation proximity assay; procedure, shortened: as §1
Target sequence in this assay (Q99873 whole entry, looked up): as above

[4] = target: T1, Protein arginine N-methyltransferase 1; experiment: Displacement of [3H]-SAM from recombinant His6-tagged PRMT1 (unknown origin) expressed in Escherichia coli BL21(DE3) at 90 uM incubated for 5 mins prior to H4(1 to 20)-BTN peptide addition measured after 8 mins by scintillation proximity assay; procedure, shortened: as §1
Target sequence in this assay (Q99873 whole entry, looked up): as above

[5] = target: Protein arginine N-methyltransferase 5 (Homo sapiens, UniProt O14744); experiment: Displacement of [3H]-SAM from recombinant His6-tagged PRMT5 (unknown origin) expressed in Escherichia coli BL21(DE3) incubated for 5 mins prior to H4(1 to 20)-BTN peptide addition measured after 8 mins by scintillation proximity assay
Protein arginine N-methyltransferase 5, sequence (O14744 whole entry): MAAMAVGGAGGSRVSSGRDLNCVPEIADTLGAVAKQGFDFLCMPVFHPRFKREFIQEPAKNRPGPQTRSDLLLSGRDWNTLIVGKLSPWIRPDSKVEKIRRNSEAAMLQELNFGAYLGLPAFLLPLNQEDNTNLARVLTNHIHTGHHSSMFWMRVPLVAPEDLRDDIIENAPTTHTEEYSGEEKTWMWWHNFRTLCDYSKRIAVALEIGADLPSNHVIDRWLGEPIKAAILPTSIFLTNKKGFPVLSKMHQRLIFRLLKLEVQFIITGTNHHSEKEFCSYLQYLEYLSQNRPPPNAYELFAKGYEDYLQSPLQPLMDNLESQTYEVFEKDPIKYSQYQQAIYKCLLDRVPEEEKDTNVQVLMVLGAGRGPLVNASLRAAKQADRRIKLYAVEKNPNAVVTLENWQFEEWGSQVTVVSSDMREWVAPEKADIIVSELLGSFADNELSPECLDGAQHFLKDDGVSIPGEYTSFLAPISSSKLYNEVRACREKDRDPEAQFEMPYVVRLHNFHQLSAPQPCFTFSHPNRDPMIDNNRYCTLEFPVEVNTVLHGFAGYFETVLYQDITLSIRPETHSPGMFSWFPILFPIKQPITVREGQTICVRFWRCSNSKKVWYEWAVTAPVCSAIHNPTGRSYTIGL
Procedure, shortened: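 Recombinant His6-PRMT5 was purified on Ni-NTA after IPTG induction in E. coli BL21(DE3). [3H]SAM and H4(1–20)BTN were set near their predetermined Km. Serially diluted compound was preincubated 5 min before peptide addition, reacted 8 min, isopropanol-quenched, and read with streptavidin SPA beads. IC50 and nH came from a Hill fit.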

Homo sapiens [6] = organism: Homo sapiens; experiment: Selectivity ratio of IC50 for recombinant […] (unknown origin) to IC50 for recombinant His6-tagged PRMT1 (unknown origin)
Homo sapiens [7] = organism: Homo sapiens; experiment: Selectivity ratio of IC50 for recombinant His6-tagged PRMT5 (unknown origin) to IC50 for recombinant His6-tagged PRMT1 (unknown origin)
[8] = target: T2, Histone-arginine methyltransferase CARM1 (Homo sapiens, UniProt Q86X55); experiment: Displacement of [3H]-SAM from recombinant GST-tagged CARM1 (unknown origin) expressed in Escherichia coli BL21(DE3) incubated for 5 mins prior to H3.3 protein addition measured after 8 mins by P81 filter paper binding assay
T2 sequence (Q86X55 whole entry): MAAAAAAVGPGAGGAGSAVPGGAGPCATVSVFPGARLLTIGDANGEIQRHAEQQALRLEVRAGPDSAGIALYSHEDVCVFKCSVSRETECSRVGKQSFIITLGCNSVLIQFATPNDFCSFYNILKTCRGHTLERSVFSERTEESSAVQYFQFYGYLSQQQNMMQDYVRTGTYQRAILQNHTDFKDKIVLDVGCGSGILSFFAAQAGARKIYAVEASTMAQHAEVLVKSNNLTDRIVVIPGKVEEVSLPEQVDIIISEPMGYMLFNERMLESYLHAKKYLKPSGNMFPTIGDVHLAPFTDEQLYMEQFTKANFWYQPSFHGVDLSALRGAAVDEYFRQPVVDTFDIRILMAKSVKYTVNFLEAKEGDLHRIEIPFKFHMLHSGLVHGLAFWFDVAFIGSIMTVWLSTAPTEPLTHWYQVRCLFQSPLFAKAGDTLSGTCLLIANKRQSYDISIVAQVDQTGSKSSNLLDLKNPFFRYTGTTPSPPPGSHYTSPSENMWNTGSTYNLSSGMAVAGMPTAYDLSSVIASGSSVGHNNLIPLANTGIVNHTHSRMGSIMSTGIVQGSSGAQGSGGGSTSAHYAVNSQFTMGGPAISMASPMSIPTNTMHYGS

[9] = target: Protein arginine N-methyltransferase 8 (Homo sapiens, UniProt Q9NR22); experiment: Displacement of [3H]-SAM from recombinant His6-tagged PRMT8 (unknown origin) expressed in Escherichia coli BL21(DE3) incubated for 5 mins prior to H4(1 to 20)-BTN peptide addition measured after 8 mins by scintillation proximity assay; procedure, shortened: as §2
Protein arginine N-methyltransferase 8, sequence (Q9NR22 whole entry): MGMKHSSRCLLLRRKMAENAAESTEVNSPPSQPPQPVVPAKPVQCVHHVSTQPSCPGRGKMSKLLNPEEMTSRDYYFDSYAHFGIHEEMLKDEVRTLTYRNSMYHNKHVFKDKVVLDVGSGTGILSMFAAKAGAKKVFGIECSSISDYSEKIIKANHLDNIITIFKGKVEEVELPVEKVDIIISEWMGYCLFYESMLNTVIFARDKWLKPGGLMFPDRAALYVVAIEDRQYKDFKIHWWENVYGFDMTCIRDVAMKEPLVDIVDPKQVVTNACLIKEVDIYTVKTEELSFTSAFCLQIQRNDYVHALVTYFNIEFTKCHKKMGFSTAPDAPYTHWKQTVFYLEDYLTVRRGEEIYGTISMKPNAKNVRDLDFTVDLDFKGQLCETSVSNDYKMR

Homo sapiens [10] = organism: Homo sapiens; experiment: Selectivity ratio of IC50 for recombinant His6-tagged PRMT8 (unknown origin) to IC50 for recombinant His6-tagged PRMT1 (unknown origin)

Q: Which inhibition [1] does the source give for CCCCN1/C(=C/C=C/c2sc3c4ccccc4ccc3[n+]2CCCC)Sc2c1ccc1ccccc21 here?
A: 99%

Q: What about the IC50 [2] of the same molecule?
A: 4 µM

Q: Which inhibition [1] does the source give for CN1/C(=C/C=C/C2=[N+](CCC[N+](C)(C)C)c3ccc(S(=O)(=O)[O-])cc3C2(C)C)C(C)(C)c2ccccc21 here?
A: inactive

Q: What does the source list for CC1=[N+](CCCc2ccccc2)c2ccccc2C1(C)C?
A: inhibition [1]: inactive; inhibition [3]: inactive; inhibition [4]: 80%

Q: For CCN1/C(=C/C=C/c2sc3cc(Br)ccc3[n+]2CC)Sc2cc(Br)ccc21, which inhibition [1] is on record?
A: 88%

Q: What about the IC50 [2] of the same molecule?
A: 6.43 µM

Q: What does the source list for CCCCN1/C(=C/C=C/c2sc3ccc(Br)cc3[n+]2CCCC)Sc2ccc(Br)cc21?
A: inhibition [1]: 91%; IC50 [2]: 2.03 µM; IC50 [5]: 8.36 µM; Ratio IC50 (Homo sapiens [6]): 3; Ratio IC50 (Homo sapiens [7]): 3; IC50 [8]: 7.23 µM

Q: CCN1/C(=C/C(C)=C/c2sc3c4ccccc4ccc3[n+]2CC)Sc2c1ccc1ccccc21 was tested. Which inhibition [1] did it give?
A: 92%

Q: What about the IC50 [2] of the same molecule?
A: 2.37 µM

Q: How did the inhibition [1] turn out when CCN1/C(=C/C=C/c2sc3ccccc3[n+]2CC)Sc2ccccc21 was run?
A: 46%

Q: For CCCC[N+]1=C(/C=C/C=C2/N(C)c3ccccc3C2(C)C)C(C)(C)c2ccccc21, which inhibition [1] is on record?
A: 8%

Q: What about the inhibition [3] of the same molecule?
A: 32%

Q: And the inhibition [4]?
A: 79%

Q: Which IC50 [2] does the source give for CCCCN1/C(=C\C=C\C2=[N+](CCCC)c3ccc4ccccc4c3C2(C)C)C(C)(C)c2c1ccc1ccccc21 here?
A: 2.56 µM

Q: CC1(C)C(/C=C/C=C2/N(CCCc3ccccc3)c3ccc4ccccc4c3C2(C)C)=[N+](CCCc2ccccc2)c2ccc3ccccc3c21 was tested. Which inhibition [1] did it give?
A: 100%

Q: And the IC50 [2]?
A: 0.61 µM

Q: What about the IC50 [5] of the same molecule?
A: 1.4 µM

Q: And the IC50 [9]?
A: 1.74 µM

Q: Which inhibition [1] does the source give for CCCC[N+]1=C(C)C(C)(C)c2ccccc21 here?
A: inactive

Q: And the inhibition [3]?
A: inactive

Q: And the inhibition [4]?
A: inactive

Q: How did the inhibition [1] turn out when CCN1/C(=C\C=C\C2=[N+](CC)c3ccccc3C2(C)C)C(C)(C)c2ccccc21 was run?
A: 4%

Q: What about the inhibition [3] of the same molecule?
A: 42%

Q: And the inhibition [4]?
A: 60.6%

Q: For CN1/C(=C/C=C/C2=[N+](CCCc3ccccc3)c3ccccc3C2(C)C)C(C)(C)c2ccccc21, which inhibition [1] is on record?
A: 35%

Q: And the inhibition [3]?
A: 96%

Q: What about the inhibition [4] of the same molecule?
A: 101%

Q: For CC1(C)C(/C=C/C=C2/N(CCCc3ccccc3)c3ccc(Cl)cc3C2(C)C)=[N+](CCCc2ccccc2)c2ccc(Cl)cc21, which inhibition [1] is on record?
A: 100%

Q: And the IC50 [2]?
A: 1.15 µM

Q: With CN1/C(=C/C=C/C2=[N+](CCCS(=O)(=O)[O-])c3ccccc3C2(C)C)C(C)(C)c2ccccc21 as the molecule, how does the inhibition [1] read?
A: inactive

Q: For CCCCN1/C(=C/C=C/C2=[N+](CCCC)c3ccccc3C2(C)C)C(C)(C)c2ccccc21, which inhibition [1] is on record?
A: inactive

Q: What about the inhibition [3] of the same molecule?
A: 48%

Q: And the inhibition [4]?
A: 91%

Q: Which inhibition [1] does the source give for CCN1/C(=C/C=C/C2=[N+](CC)c3ccc(Cl)cc3C2(C)C)C(C)(C)c2cc(Cl)ccc21 here?
A: 7%

Q: Which inhibition [1] does the source give for CCCCN1/C(=C/C=C/C2=[N+](CCCC)c3ccc(Cl)cc3C2(C)C)C(C)(C)c2cc(Cl)ccc21 here?
A: 34%

Q: How did the inhibition [1] turn out when CCCCN1/C(=C/C=C/c2sc3cc(Br)ccc3[n+]2CCCC)Sc2cc(Br)ccc21 was run?
A: 93%

Q: And the IC50 [2]?
A: 2.67 µM

Q: How did the inhibition [1] turn out when CCCCN1/C(=C/C=C(Br)/C=C/C2=[N+](CCCC)c3ccc(Br)cc3C2(C)C)C(C)(C)c2cc(Br)ccc21 was run?
A: 96%

Q: And the IC50 [2]?
A: 3.38 µM

Q: What about the IC50 [5] of the same molecule?
A: 35.4 µM

Q: What about the IC50 [9] of the same molecule?
A: 84.9 µM

Q: And the IC50 [8]?
A: 21.5 µM

Q: Which inhibition [1] does the source give for CCCC[N+]1=C(/C=C/C=C2/N(C)c3ccccc3C2(C)C)C(C)(C)c2cc(Br)ccc21 here?
A: 36%

Q: For C(/C=C/c1sc2c3ccccc3ccc2[n+]1CCCc1ccccc1)=C1/Sc2c(ccc3ccccc23)N1CCCc1ccccc1, which inhibition [1] is on record?
A: 100%

Q: And the IC50 [2]?
A: 3.05 µM

Q: And the IC50 [5]?
A: 7.04 µM

Q: What about the IC50 [9] of the same molecule?
A: 28.4 µM

Q: And the Ratio IC50 (Homo sapiens [6])?
A: 2

Q: What about the Ratio IC50 (Homo sapiens [7]) of the same molecule?
A: 2

Q: And the Ratio IC50 (Homo sapiens [10])?
A: > 9

Q: What about the IC50 [8] of the same molecule?
A: 5.8 µM

Q: For CCN1/C(=C/C=C/C=C/C2=[N+](CC)c3ccc4ccccc4c3C2(C)C)C(C)(C)c2c1ccc1ccccc21, which inhibition [1] is on record?
A: 89%

Q: What about the IC50 [2] of the same molecule?
A: 3.39 µM

Q: Which inhibition [1] does the source give for CC1(C)C(/C=C/C=C/C=C2/N(CCCc3ccccc3)c3ccc4ccccc4c3C2(C)C)=[N+](CCCc2ccccc2)c2ccc3ccccc3c21 here?
A: 70.2%

Q: What about the IC50 [2] of the same molecule?
A: 5.76 µM

Q: For CC[N+]1=C(C)C(C)(C)c2ccccc21, which inhibition [1] is on record?
A: inactive

Q: What about the inhibition [3] of the same molecule?
A: inactive

Q: And the inhibition [4]?
A: inactive

Q: Which results are given for CC1(C)C(/C=C/C=C2/N(CCCc3ccccc3)c3ccc(Br)cc3C2(C)C)=[N+](CCCc2ccccc2)c2ccc(Br)cc21?
A: inhibition [1]: 101%; IC50 [2]: 1.25 µM

Q: CCN1/C(=C/C=C/c2sc3c4ccccc4ccc3[n+]2CC)Sc2c1ccc1ccccc21 was tested. Which inhibition [1] did it give?
A: 40%

Q: Which results are given for CC1(C)C(/C=C/C=C2/N(CCCc3ccccc3)c3ccccc3C2(C)C)=[N+](CCCc2ccccc2)c2ccccc21?
A: inhibition [1]: 41%; inhibition [3]: 101%; inhibition [4]: 100%

Q: Which inhibition [1] does the source give for CN1/C(=C/C=C/C2=[N+](CCC[N+](C)(C)C)c3ccccc3C2(C)C)C(C)(C)c2ccccc21 here?
A: 2%

Q: With CCCCN1/C(=C/C=C/C2=[N+](CCCC)c3ccc(Br)cc3C2(C)C)C(C)(C)c2cc(Br)ccc21 as the molecule, how does the inhibition [1] read?
A: 48%

Q: What does the source list for CC[N+]1=C(/C=C/C=C2/N(C)c3ccccc3C2(C)C)C(C)(C)c2ccccc21?
A: inhibition [1]: inactive; inhibition [3]: 9%; inhibition [4]: 41%

Q: With CCCCN1/C(=C/C(/C=C/c2ccccc2)=C/c2sc3ccccc3[n+]2CCCC)Sc2ccccc21 as the molecule, how does the inhibition [1] read?
A: 48%

Q: For CCCCN1/C(=C/C=C/C2=[N+](CCCC)c3ccc4ccccc4c3C2(C)C)C(C)(C)c2c1ccc1ccccc21, which inhibition [1] is on record?
A: 91%

Q: For CC1(C)C(/C=C/C(Cl)=C/C=C2/N(CCCc3ccccc3)c3ccc4ccccc4c3C2(C)C)=[N+](CCCc2ccccc2)c2ccc3ccccc3c21, which inhibition [1] is on record?
A: 96.3%

Q: What about the IC50 [2] of the same molecule?
A: 1.81 µM

Q: CCN1/C(=C/C=C(Cl)/C=C/C2=[N+](CC)c3ccc4ccccc4c3C2(C)C)C(C)(C)c2c1ccc1ccccc21 was tested. Which inhibition [1] did it give?
A: 69%

Q: For CCCCN1/C(=C/C=C/c2sc3ccccc3[n+]2CCCC)Sc2ccccc21, which inhibition [1] is on record?
A: 79%

Q: How did the inhibition [1] turn out when CCCCN1/C(=C/C(C)=C/c2sc3ccccc3[n+]2CCCC)Sc2ccccc21 was run?
A: 77%

Q: How did the inhibition [1] turn out when CCN1/C(=C/C=C/C2=[N+](CC)c3ccc(Br)cc3C2(C)C)C(C)(C)c2cc(Br)ccc21 was run?
A: 11%

Q: For C(/C=C/c1sc2ccccc2[n+]1CCCc1ccccc1)=C1/Sc2ccccc2N1CCCc1ccccc1, which inhibition [1] is on record?
A: 76%

Q: Which inhibition [1] does the source give for CCN1/C(=C/C=C/C2=[N+](CC)c3ccc4ccccc4c3C2(C)C)C(C)(C)c2c1ccc1ccccc21 here?
A: 27%
